pEC50: −log10 of the molar value.
System: Human immunodeficiency virus 1
Assay: Antiviral activity against wild type HIV1 NL4-3 infected in human TZM-bl cells assessed as reduction in viral infection measured after 1 day by luciferase reporter gene assay based luminiscence assay
Assay type: functional, organism-based
Settings: Human immunodeficiency virus 1, NL4-3, TZM-bl, 24 h
Outline: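 TZM-bl cells got a single-round infection with 800 TCID50 of NL4-3 at various compound concentrations, top concentration 100 ng/mL. Luminescence was read 1 day post-infection. EC50 is the concentration giving a 50% decrease in luciferase RLU versus control wells, determined in at least triplicate.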

SMILES | pEC50
Cc1ccnc2c1NC(=O)c1cccnc1N2C1CC1 [NEVIRAPINE] | 6.55
Cc1cc(C#N)cc(C)c1Oc1nc(Nc2ccc(C#N)cc2)ncc1/C=C/C(=O)NCCOCCO | 8.32
Cc1cc(C#N)cc(C)c1Oc1nc(Nc2ccc(C#N)cc2)ncc1/C=C/C(=O)N1CCN(C(=O)C(F)(F)F)CC1 | 7.86
Cc1cc(C#N)cc(C)c1Oc1nc(Nc2ccc(C#N)cc2)ncc1/C=C/C(=O)NCCc1c[nH]c2ccccc12 | 7.09
Cc1cc(C#N)cc(C)c1Oc1nc(Nc2ccc(C#N)cc2)ncc1/C=C/C(=O)NC1CCN(S(C)(=O)=O)C1 (stereo not drawn) | 7.83
Cc1cc(C#N)cc(C)c1Oc1nc(Nc2ccc(C#N)cc2)ncc1/C=C/C(=O)N1CCN(S(=O)(=O)C(F)(F)F)CC1 | < 6.79

System: not listed separately
Assay: Cytotoxicity against human TZM-bl cells assessed as reduction in cell viability measured after 1 day by CytoTox-Glo assay
Assay type: cell-based
Settings: not given
Outline: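 TZM-bl cells were cultured 1 day with various compound concentrations, in parallel with the antiviral assay, top concentration 100 ng/mL. Viable cells were measured by CytoTox-Glo. CC50 is the concentration causing a 50% reduction in cell viability.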

SMILES | CC50 at 24 h [nM]
Cc1ccnc2c1NC(=O)c1cccnc1N2C1CC1 [NEVIRAPINE] | > 15000
Cc1cc(C#N)cc(C)c1Oc1nc(Nc2ccc(C#N)cc2)ncc1/C=C/C(=O)NCCOCCO | > 200
Cc1cc(C#N)cc(C)c1Oc1nc(Nc2ccc(C#N)cc2)ncc1/C=C/C(=O)N1CCN(C(=O)C(F)(F)F)CC1 | > 174
Cc1cc(C#N)cc(C)c1Oc1nc(Nc2ccc(C#N)cc2)ncc1/C=C/C(=O)NCCc1c[nH]c2ccccc12 | > 180
Cc1cc(C#N)cc(C)c1Oc1nc(Nc2ccc(C#N)cc2)ncc1/C=C/C(=O)NC1CCN(S(C)(=O)=O)C1 (stereo not drawn) | > 179
Cc1cc(C#N)cc(C)c1Oc1nc(Nc2ccc(C#N)cc2)ncc1/C=C/C(=O)N1CCN(S(=O)(=O)C(F)(F)F)CC1 | > 164

System: not listed separately
Assay: Selectivity index, ratio of CC50 for human TZM-bl cells to EC50 for wild type HIV1 NL4-3 infected in human TZM-bl cells
Assay type: toxicity, cell-based
Settings: read-out: Ratio CC50/EC50
Outline: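 Selectivity index is CC50/EC50, with both values from the TZM-bl assays: NL4-3 single-round luciferase infection and CytoTox-Glo viability, each over 1 day.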

SMILES | selectivity ratio
Cc1ccnc2c1NC(=O)c1cccnc1N2C1CC1 [NEVIRAPINE] | > 53
Cc1cc(C#N)cc(C)c1Oc1nc(Nc2ccc(C#N)cc2)ncc1/C=C/C(=O)NCCOCCO | > 42
Cc1cc(C#N)cc(C)c1Oc1nc(Nc2ccc(C#N)cc2)ncc1/C=C/C(=O)N1CCN(C(=O)C(F)(F)F)CC1 | > 13
Cc1cc(C#N)cc(C)c1Oc1nc(Nc2ccc(C#N)cc2)ncc1/C=C/C(=O)NCCc1c[nH]c2ccccc12 | > 2
Cc1cc(C#N)cc(C)c1Oc1nc(Nc2ccc(C#N)cc2)ncc1/C=C/C(=O)NC1CCN(S(C)(=O)=O)C1 (stereo not drawn) | > 12
Cc1cc(C#N)cc(C)c1Oc1nc(Nc2ccc(C#N)cc2)ncc1/C=C/C(=O)N1CCN(S(=O)(=O)C(F)(F)F)CC1 | > 1

System: Human immunodeficiency virus 1
Assay: Antiviral activity against wild type HIV-1 3B infected in human MT4 cells assessed as inhibition of virus-induced cytopathic effect measured after 5 days by MTT assay
Assay type: functional, organism-based
Settings: Human immunodeficiency virus 1, 3B, MT4, 120 h
Outline: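 MT-4 cells at 6 × 10^5 cells/mL were infected with virus stock at 100–300 CCID50 in the presence of serial 5-fold compound dilutions, in triplicate wells. Viability was read by MTT reduction 5 days after infection, with absorbance at 540 and 690 nm and the median OD of three wells used. EC50 is the concentration giving 50% protection from viral cytopathicity.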

SMILES | pEC50
Cc1cc(C#N)cc(C)c1Oc1nc(Nc2ccc(C#N)cc2)ncc1/C=C/C(=O)NCCOCCO | 7.57

System: not listed separately
Assay: Cytotoxicity against human MT4 cells assessed as reduction in cell viability measured after 5 days by MTT assay
Assay type: cell-based
Settings: time 5 day
Outline: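 Mock-infected MT-4 cells (6 × 10^5 cells/mL) were run in parallel with the infected wells, under serial 5-fold compound dilutions in triplicate. MTT viability was read after 5 days and the median OD of three wells used. CC50 is the concentration that reduced OD540 of the mock-infected cells by 50%.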

SMILES | CC50 at 120 h [nM]
Cc1ccnc2c1NC(=O)c1cccnc1N2C1CC1 [NEVIRAPINE] | > 9500
Cc1cc(C#N)cc(C)c1Oc1nc(Nc2ccc(C#N)cc2)ncc1/C=C/C(=O)NCCOCCO | 61800

System: not listed separately
Assay: Selectivity index, ratio of CC50 for human MT4 cells to EC50 for wild type HIV-1 3B infected in human MT4 cells
Assay type: toxicity, cell-based
Settings: read-out: Ratio CC50/EC50

SMILES | selectivity ratio
Cc1ccnc2c1NC(=O)c1cccnc1N2C1CC1 [NEVIRAPINE] | > 113
Cc1cc(C#N)cc(C)c1Oc1nc(Nc2ccc(C#N)cc2)ncc1/C=C/C(=O)NCCOCCO | 2280

System: Human immunodeficiency virus 1
Assay: Antiviral activity against HIV-1 harboring reverse transcriptase L100I mutant infected in human MT4 cells assessed as inhibition of virus induced cytopathic effect measured after 5 days by MTT assay
Assay type: functional, organism-based
Settings: Human immunodeficiency virus 1, MT4, 120 h
Outline: (§1)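 MT-4 cells, exponentially growing, resuspended at 6 × 10^5 cells/mL and infected with the mutant HIV-1 stock at 100–300 CCID50. Compounds were added as 5-fold serial dilutions, in triplicate wells, alongside mock-infected wells. After 5 days, viability was read by MTT reduction at 540 and 690 nm using the median OD of three wells. EC50 is the concentration giving 50% protection from viral cytopathogenicity.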

SMILES | pEC50
Cc1ccnc2c1NC(=O)c1cccnc1N2C1CC1 [NEVIRAPINE] | 6.43
Cc1cc(C#N)cc(C)c1Oc1nc(Nc2ccc(C#N)cc2)ncc1/C=C/C(=O)NCCOCCO | 6.64

System: Human immunodeficiency virus 1
Assay: Antiviral activity against HIV-1 harboring reverse transcriptase K103N mutant infected in human MT4 cells assessed as inhibition of virus induced cytopathic effect measured after 5 days by MTT assay
Assay type: functional, organism-based
Settings: Human immunodeficiency virus 1, MT4, 120 h
Outline: as §1

SMILES | pEC50
Cc1ccnc2c1NC(=O)c1cccnc1N2C1CC1 [NEVIRAPINE] | 5.83
Cc1cc(C#N)cc(C)c1Oc1nc(Nc2ccc(C#N)cc2)ncc1/C=C/C(=O)NCCOCCO | 7.30

System: Human immunodeficiency virus 1
Assay: Antiviral activity against HIV-1 harboring reverse transcriptase Y181C mutant infected in human MT4 cells assessed as inhibition of virus induced cytopathic effect measured after 5 days by MTT assay
Assay type: functional, organism-based
Settings: Human immunodeficiency virus 1, MT4, 120 h
Outline: as §1

SMILES | pEC50
Cc1ccnc2c1NC(=O)c1cccnc1N2C1CC1 [NEVIRAPINE] | 5.63
Cc1cc(C#N)cc(C)c1Oc1nc(Nc2ccc(C#N)cc2)ncc1/C=C/C(=O)NCCOCCO | 6.71

System: Human immunodeficiency virus 1
Assay: Antiviral activity against HIV-1 harboring reverse transcriptase Y188L mutant infected in human MT4 cells assessed as inhibition of virus induced cytopathic effect measured after 5 days by MTT assay
Assay type: functional, organism-based
Settings: Human immunodeficiency virus 1, MT4, 120 h
Outline: as §1

SMILES | pEC50
Cc1ccnc2c1NC(=O)c1cccnc1N2C1CC1 [NEVIRAPINE] | 5.47
Cc1cc(C#N)cc(C)c1Oc1nc(Nc2ccc(C#N)cc2)ncc1/C=C/C(=O)NCCOCCO | 6.84

System: Human immunodeficiency virus 1
Assay: Antiviral activity against HIV-1 harboring reverse transcriptase E138K mutant infected in human MT4 cells assessed as inhibition of virus induced cytopathic effect measured after 5 days by MTT assay
Assay type: functional, organism-based
Settings: Human immunodeficiency virus 1, MT4, 120 h
Outline: as §1

SMILES | pEC50
Cc1ccnc2c1NC(=O)c1cccnc1N2C1CC1 [NEVIRAPINE] | 7.14
Cc1cc(C#N)cc(C)c1Oc1nc(Nc2ccc(C#N)cc2)ncc1/C=C/C(=O)NCCOCCO | 7.33

System: Human immunodeficiency virus 1
Assay: Antiviral activity against HIV-1 harboring reverse transcriptase F227L/V106A mutant infected in human MT4 cells assessed as inhibition of virus induced cytopathic effect measured after 5 days by MTT assay
Assay type: functional, organism-based
Settings: Human immunodeficiency virus 1, MT4, 120 h
Outline: as §1

SMILES | pEC50
Cc1ccnc2c1NC(=O)c1cccnc1N2C1CC1 [NEVIRAPINE] | 5.56
Cc1cc(C#N)cc(C)c1Oc1nc(Nc2ccc(C#N)cc2)ncc1/C=C/C(=O)NCCOCCO | 6.50

System: Human immunodeficiency virus 1
Assay: Antiviral activity against HIV-1 harboring reverse transcriptase RES056 mutant infected in human MT4 cells assessed as inhibition of virus induced cytopathic effect measured after 5 days by MTT assay
Assay type: functional, organism-based
Settings: Human immunodeficiency virus 1, MT4, 120 h
Outline: as §1

SMILES | pEC50
Cc1ccnc2c1NC(=O)c1cccnc1N2C1CC1 [NEVIRAPINE] | 5.17
Cc1cc(C#N)cc(C)c1Oc1nc(Nc2ccc(C#N)cc2)ncc1/C=C/C(=O)NCCOCCO | 5.98

System: not listed separately
Assay: Antiviral activity against HIV-2 ROD infected in human MT4 cells assessed as protection against virus-induced cytopathic effect measured after 5 days by MTT assay
Settings: Human immunodeficiency virus 2, ISOLATE ROD, MT4, 120 h

SMILES | pEC50
Cc1cc(C#N)cc(C)c1Oc1nc(Nc2ccc(C#N)cc2)ncc1/C=C/C(=O)NCCOCCO | < 4.21

From ChEMBL document CHEMBL4819008, “Design, synthesis, and evaluation of "dual-site"-binding diarylpyrimidines targeting both NNIBP and the NNRTI adjacent site of the HIV-1 reverse transcriptase” (Eur J Med Chem, 2021)
